Values after ≈ are worked out from the molar mass of the structure shown. Active and inactive are the calls of the source. The calls are words filed in the database; no cut-off is given here.
Tests used:
KMS-12-BM = test: Induction of apoptosis in human KMS-12-BM cells assessed as increase in cleaved-PARP levels at […] after 4 to 72 hrs by Western blot method; format: functional, cell-based
[1] = biological target: Mitogen-activated protein kinase 15 (Homo sapiens) (UniProt Q8TD08); test: Competitive binding affinity to partial length wild type human ERK8 expressed in bacterial expression system at 10 uM by kinomescan method relative to control
Method in brief: (§1)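 DiscoveRX scanMAX kinase panel of protein and lipid kinases and common mutants; competitive binding of compound at 10 µM expressed as percentage of control (POC).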

[2] = Effect on total BAD levels in human KMS-12-BM cells at […] after 4 to 72 hrs by Western blot method; format: ADME, cell-based
[3] = biological target: Casein kinase II subunit alpha' (Homo sapiens) (UniProt P19784); test: Competitive binding affinity to full length wild type human CSNK2A2 expressed in mammalian expression system at 10 uM by kinomescan method relative to control; method in brief: as §1
[4] = Antiproliferative activity against PTEN-deficient human OPM2 cells after 72 hrs by CellTiter-Glo assay; format: functional, cell-based; conditions: OPM-2, 72 h
[5] = Antiproliferative activity against human L363 cells after 72 hrs by CellTiter-Glo assay; format: functional, cell-based; conditions: L-363, 72 h
[6] = biological target: Serine/threonine-protein kinase TAO2 (Homo sapiens) (UniProt Q9UL54); test: Competitive binding affinity to partial length wild type human TAOK2 expressed in mammalian expression system at 10 uM by kinomescan method relative to control; method in brief: as §1
[7] = Antiproliferative activity against human NCI-H929 cells after 72 hrs by CellTiter-Glo assay; format: functional, cell-based; conditions: NCI-H929, 72 h
[8] = Antiproliferative activity against human KMS12PE cells after 72 hrs by CellTiter-Glo assay; format: functional, cell-based; conditions: KMS-12-PE
[9] = Inhibition of Pim signaling in human KMS-12-BM cells assessed as upregulation of Pim1 expression at […] after 4 to 72 hrs by Western blot method; format: cell-based
[10] = Antiproliferative activity against human RPMI8226 cells after 72 hrs by CellTiter-Glo assay; format: functional, cell-based; conditions: RPMI-8226, 72 h
[11] = biological target: Mitogen-activated protein kinase 13 (Homo sapiens) (UniProt O15264); test: Competitive binding affinity to full length wild type human p38delta expressed in bacterial expression system at 10 uM by kinomescan method relative to control; method in brief: as §1
[12] = Oral bioavailability in Sprague-Dawley rat at 5 mg/kg; format: ADME, organism-based; conditions: in vivo
Method in brief: (§2)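 Male Sprague Dawley rats, 3 animals per dosing route, mean values. iv dose 2 mg/kg as a solution in DMSO; po dose 5 mg/kg in 1% Tween 80, 2% HPMC, 97% water/methanesulfonic acid pH 2.2.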

[13] = Antiproliferative activity against human MM1R cells after 72 hrs by CellTiter-Glo assay; format: functional, cell-based; conditions: MM.1R
[14] = Mean residence time in Sprague-Dawley rat at 2 mg/kg, iv; format: ADME, organism-based; conditions: in vivo; method in brief: as §2
[15] = Aqueous solubility in pH 6.8 FsSIF after 48 to 72 hrs by HPLC analysis; format: physicochemical
Method in brief: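 Aqueous solubility determined in 0.01N HCl, PBS (pH 7.4) and FaSIF (pH 6.8).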

[16] = Antiproliferative activity against human KMM1 cells after 72 hrs by CellTiter-Glo assay; format: functional, cell-based; conditions: KMM-1, 72 h

With `C[C@@H]1C[C@H](N)CN(c2ccncc2Nc2ncc3ccc(-c4c(F)cccc4F)nn23)C1` the Activity (KMS-12-BM) was “Active”, the Activity [1] was 0.65% and the Activity [2] was “Non-Toxic”. It also gave an Activity [3] of 2%, an IC50 [4] of 4.38 µM and an IC50 [5] of 332 nM. The Activity [6] was 7.8%, the IC50 [7] was 337 nM and the IC50 [8] was 130 nM. For the same compound, the Activity [9] was “Active”, the IC50 [10] was 569 nM and the Activity [11] was 8.4%. The F [12] was 17%, the IC50 [13] was 457 nM and the MRT [14] was 4.3 h. The solubility [15] was 150 µg/mL (≈ 344 µM) and the IC50 [16] was 2120 nM.

Reference: ChEMBL document CHEMBL3864151, “Discovery of imidazopyridazines as potent Pim-1/2 kinase inhibitors” (Bioorg Med Chem Lett, 2016)
